Bioassay records from PubChem BioAssay.
A selection: hits, their analogues and other compounds. The true share with any hit is near 2%.
CHRM1 agonist = agonists of human M1 muscarinic receptor. CHO-K1 hM1, Fluo-8 calcium fluorescence, agonist mode; 0% DMSO, 100% acetylcholine EC100. hit rate 0.33% among 360,000. activation, % at 3 µM;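 active = activation above the run's mean compound activation plus 3 SD, cut at about 16% in these data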;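 also: peak over basal fluorescence ratio within a 140 s kinetic read after compound addition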
CHRM5 PAM = CHRM5 positive allosteric modulation; activation, % at 3 µM; hit rate 0.3% among 360,000; CHO-K1 hM5, Fluo-8 calcium, ACh EC20 PAM; 0% = ACh EC20, 100% = ACh EC100;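 active = activation above the run cutoff, the mean activation of all test compounds plus 3 SD, cut at about 18% in these data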
Target sequence (P08912 whole entry, looked up): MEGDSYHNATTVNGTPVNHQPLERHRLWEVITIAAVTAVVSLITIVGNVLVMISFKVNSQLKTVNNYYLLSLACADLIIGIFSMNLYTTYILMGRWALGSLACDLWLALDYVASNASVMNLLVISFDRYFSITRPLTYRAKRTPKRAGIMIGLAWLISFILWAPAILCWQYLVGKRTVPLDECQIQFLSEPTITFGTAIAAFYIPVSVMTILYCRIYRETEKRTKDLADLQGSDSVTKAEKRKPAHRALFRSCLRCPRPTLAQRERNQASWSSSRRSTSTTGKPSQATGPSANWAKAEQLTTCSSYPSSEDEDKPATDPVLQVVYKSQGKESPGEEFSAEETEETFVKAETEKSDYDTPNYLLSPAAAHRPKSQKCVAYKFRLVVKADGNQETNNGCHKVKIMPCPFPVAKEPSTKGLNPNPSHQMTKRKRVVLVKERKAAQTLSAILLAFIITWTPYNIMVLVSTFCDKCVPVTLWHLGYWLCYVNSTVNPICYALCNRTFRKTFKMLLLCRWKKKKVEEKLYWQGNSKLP
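Measured by: Fluo-8 calcium fluorescence; material: human M5 receptor in CHO-K1 cells; schedule: Post-acetylcholine fluorescence recording 140 s; benchmarks: low control EC20 acetylcholine (0%), high control EC100 acetylcholine (100%); read-out: Max/basal fluorescence ratio as % of EC20–EC100 ACh window; compound: single dose, 3 µM nominal final test concentration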
M5 ag = CHRM5 agonism in calcium assay | hit rate 0.19% among 360,000 | P08912 | AID 624037 | CHO-K1 hM5 cells, Fluo-8 calcium fluorescence; 0% DMSO wells, 100% maximal acetylcholine response | activation, % at 3 µM;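 active = activation above the run's mean over test compounds plus 3 SD, cut at about 23% in these data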;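 also: signal is peak over basal fluorescence ratio across the kinetic read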
M1 antag = antagonists of human M1 muscarinic receptor; CHO-K1 hM1, Fluo-8 calcium fluorescence, ACh EC80 antagonist; hit rate 1.3% among 360,000; inhibition, % at 3 µM; P11229; AID 588852;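 active = percent inhibition above its own plate's cutoff, namely the mean of that plate's compound wells plus 3 SD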;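 also: peak over basal fluorescence ratio during 140 s after agonist addition; 0% = ACh EC80 plus DMSO and 100% = DMSO alone without agonist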
M1 PAM = positive allosteric modulators of human M1 muscarinic receptor. P11229. CHO-K1 hM1, Fluo-8 calcium fluorescence, ACh EC20; 0% = ACh EC20, 100% = maximal ACh. activation, % at 3 µM. hit rate 0.088% among 360,000. AID 588819; in the data active = activation above about 19%, passing the limit was not always enough
M5 antag = blocks acetylcholine activation of human M5 receptor | AID 624040 | inhibition, % at 3 µM | CHO-hM5 cells, Fluo-8 calcium fluorescence, ACh EC80 | hit rate 0.59% among 360,000;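 active = inhibition above a per-plate cutoff, the mean of that plate's test compounds plus 3 SD, cut at about 27% in these data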;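 also: 0% = acetylcholine EC80 with DMSO and 100% = DMSO without agonist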
Starred values were filed as active, the others as inactive; / = no result shown.

SMILES	CHRM1 agonist	CHRM5 PAM	M5 ag	M1 antag	M1 PAM	M5 antag
Cc1c(C(=O)NC2CC(C)(C)NC(C)(C)C2)oc2c(Cl)cccc12	-4.6	0.5	-1.1	-9.6	4.8	0.0
COc1cc(C(=O)N2CCCC(C)(C(=O)NS(=O)(=O)C3CC3)C2)cc(OC)c1OC (centres undefined)	0.8	-3.6	0.3	-7.9	-0.5	2.2
CC(=O)c1cc(Cl)ccc1OCc1cccc(S(=O)(=O)N2CCOCC2)c1	2.8	-17.5	2.7	31.0*	-16.3	9.8
COc1cc([N+](=O)[O-])ccc1NC(=O)Nc1ccc2c(c1)OCCO2	-0.2	22.0*	4.3	3.0	6.2	11.3
COc1ccc(-c2noc(CCC(=O)Nc3cccc(C(=O)NC4CC4)c3)n2)cc1OC	2.1	-7.5	1.8	-12.3	3.0	7.4
CCOC(=O)c1ccc(N2CCN(c3ccccc3F)CC2)c(NC(=O)Nc2ccccc2)c1	-2.1	-17.9	0.1	14.5	-10.4	39.8*
C=CCn1c(=O)[nH]c2cc(C(=O)N3CCN(c4cccc(Cl)c4)CC3)ccc2c1=O	-5.3	-9.4	1.7	20.7*	-22.6	-5.4
COc1ccc(S(=O)(=O)N2CCN(C3CCN(Cc4ccccc4)CC3)CC2)cc1	-6.3	-10.3	-13.0	52.7*	-20.0	-2.2
OCCN(CC#CC(O)(c1ccccc1)c1ccccc1)CCO	-6.9	-2.6	-18.8	-2.5	-5.2	7.4
CC(C)(C)C(=O)NC(=S)NNC(=O)C(c1ccccc1)c1ccccc1	114.1*	-34.1	110.6*	90.7*	-23.6	51.8*
O=[N+]([O-])/C=C\c1ccc(N2CCCC2)c(F)c1	24.3*	-27.0	63.6*	50.7*	3.1	78.0*
O=C(Nc1ccc(S(=O)(=O)N2CCCC2)cc1)C1CC(=O)N(CCc2ccc(F)cc2)C1 (centres undefined)	-7.5	-7.2	-6.5	18.0	-16.0	1.0
OC(CN1CCCCCC1)CN(c1ccccc1)c1ccccc1 (centres undefined)	-8.2	-18.4	-23.3	38.5*	-26.2	17.1
FC(F)(F)c1cc(-c2ccccc2)nc(N2CCCCCC2)n1	-1.0	-0.1	-0.6	-17.4	4.3	-0.1
Fc1ccc(NC(=S)N2CCN(c3cccc(C(F)(F)F)c3)CC2)cc1	-7.5	-16.6	-0.7	27.5	-13.1	14.8
O=C(NCc1ccccc1)NC12CC3CC(CC(C3)C1)C2	-4.2	19.7*	-0.2	-17.3	6.8	-11.3
Cc1ccc(C(=O)NC(=S)NNC(=O)c2ccccc2)cc1	36.3*	-23.3	39.7*	5.3	-9.8	13.3
CC(C)(C)NC(=O)CN(C(=O)CCC(=O)Nc1nccs1)c1ccccc1F	-0.8	-3.2	1.9	-17.5	10.6	3.3
CC(C)(O)C#Cc1ccc(CN2CCN(Cc3ccsc3)C(CCO)C2)cc1 (centres undefined)	-12.3	-1.3	-7.2	0.2	-9.0	1.0
COc1ccc(C2CC(c3ccccc3)=NN2c2ccc(C(N)=O)cc2)cc1 (centres undefined)	-2.7	-0.7	-4.7	-1.5	3.2	30.0*
COc1ccc(C2/C(=C(/O)c3ccc4c(c3)CC(C)O4)C(=O)C(=O)N2CCN2CCOCC2)cc1 (centres undefined)	-2.3	-5.3	0.0	3.3	0.8	3.6
O=C1NC[C@H](CCCCN2CCN(CCc3ccc(O)cc3)C(=O)C2=O)N(CCC2CCCCC2)C1=O	/	-2.3	1.6	/	/	-1.2
O=C(C(Cc1ccccc1)n1cccc1)N1CCN(Cc2ccccc2)CC1 (centres undefined)	-4.9	-12.7	2.5	92.4*	-30.6	10.7
O=C(NC1CCCCC1)C(c1ccccc1)N1CCCC1 (centres undefined)	-6.3	-28.9	-12.7	79.8*	-25.6	12.2
Cc1cccc2sc(NNC(=O)c3ccc(S(=O)(=O)N4CCCC(C)C4)cc3)nc12 (centres undefined)	-1.1	-13.3	3.4	67.0*	-15.9	7.0
SMILES	CHRM1 agonist	CHRM5 PAM	M5 ag	M1 antag	M1 PAM	M5 antag
CCC(=O)c1ccc(OCC(=O)Nc2nc(C)cs2)cc1	0.7	1.3	2.7	-9.7	3.8	12.8
Cc1ccc(C(=O)NNC(=O)c2ccco2)cc1	-2.9	-3.2	-0.3	-4.2	3.2	3.4
COc1ccccc1Cn1c(=O)[nH]c2cccnc21	-1.6	41.1*	-4.5	-25.7	0.0	6.0
CCN1/C(=C/c2ccc3cccc(C)c3[n+]2CC)Sc2ccccc21	13.6	-6.9	6.1	50.6*	-6.9	27.2*
CC(C)C[C@@H](NC(=O)C1CCC(CNC(=O)[C@@H]2CCCN2C(=O)OC(C)(C)C)CC1)C(=O)O (some centres undefined)	-0.3	-2.2	-3.6	100.8*	-8.4	12.8
COc1cc(OC)cc(C(=O)N2CCN(S(C)(=O)=O)CC2)c1	-3.6	31.4*	-5.3	-13.4	5.8	-6.8
COc1ccc(S(=O)(=O)NCC2CCCO2)c(Cl)c1Cl (centres undefined)	-0.6	-0.4	-7.7	-16.2	17.2	10.1
O=C(NNc1ccccc1[N+](=O)[O-])Nc1ccc(Cl)c(Cl)c1	11.7	-17.7	12.2	15.4	-5.0	28.9*
OC[C@@H]1CN(C2CCCC2)C[C@H](n2cnc3c(NC4CC4)ncnc32)O1	-1.6	-2.8	0.3	-1.7	-0.3	4.1
CC(=O)c1cccc(Oc2cc(NN3CCCCC3)c([N+](=O)[O-])cc2[N+](=O)[O-])c1	-11.6	-0.5	-3.4	16.7	-23.5	7.8
CC(=O)c1ccc(S(=O)(=O)N2CCN(c3nc(-c4cccnc4)nc4ccccc34)CC2)cc1	-5.6	-21.7	-4.7	76.2*	-29.8	18.0
Nc1c(C(=O)NCc2ccc3c(c2)OCO3)nnn1CC(=O)Nc1ccc(Br)cc1	-2.0	2.3	-0.2	2.7	1.1	8.3
O=C(CNC(=O)c1ccco1)N/N=C/c1cc(Br)ccc1O	0.8	1.4	-1.1	-24.3	10.9	-1.5
Cc1ccc2c(NCc3ccco3)nc(NC(C)C)nc2c1	/	-5.3	-2.6	/	/	-2.6
Cc1cc(Cl)c(S(=O)(=O)N2CCCCCC2)cc1OCC(=O)NC1CCCCC1	-2.2	-2.6	4.2	5.9	0.2	-1.4
CN(C)c1ccc(CN2CCC(C(=O)NC(c3ccc(F)cc3)c3ccc4ccccc4n3)CC2)cc1 (centres undefined)	-6.7	-17.5	-1.8	53.8*	-27.7	35.8*
O=C(Nc1ccc(Cl)cc1)Nc1ccccc1NS(=O)(=O)c1cccs1	2.1	-19.5	7.2	33.5*	-26.1	44.2*
O=S(=O)(NCC1CCCO1)c1ccc(-c2ccc(S(=O)(=O)NCC3CCCO3)cc2)cc1 (centres undefined)	1.8	-24.5	6.7	20.3	-8.1	35.3*
O=C(Nc1nc2ccccc2s1)C1CCN(S(=O)(=O)c2cc([N+](=O)[O-])ccc2Cl)CC1	-1.2	-30.2	-4.2	53.3*	-16.7	38.9*
Cc1sc2ncnc(NC3CCN(Cc4ccccc4)CC3)c2c1C	-5.7	-29.4	-7.6	42.8*	-23.0	29.3*
Cc1cc(N2Cc3ccccc3C2)ccc1C=O	0.7	-5.2	14.8	-15.7	15.7	38.5*
